Several values for one entry are separate records, joined by “and”; a condition that tells them apart may be missing. Equal entries are not always repeated.
Tested on: U2OS
Assay: Multiplex assay against U2OS
Format: toxicity, cell-based
Conditions: human
Outline: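 Imaging took place on a CQ1 microscope at 37°C and 5% CO2 once compound had been added to live cells stained at seeding with Hoechst33342, BioTracker Green Microtubule Cytoskeleton Dye, MitoTracker Red and Annexin V Alexa Fluor 680. CellPathfinder machine-learning gating classed cells as Hoechst high-intensity objects or normal cells, classed normal cells as having healthy, pyknosed or fragmented nuclei, and classed pyknosed cells as mitotic or apoptotic. Tubulin, mitochondrial-mass and membrane-permeability phenotypes are per cents of the healthy-nucleus cells.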

[1] = 12 h, 1 µM, compound concentration 1 uM
[2] = 12 h, 10 µM, compound concentration 10 uM
[3] = 24 h, 1 µM, compound concentration 1 uM
[4] = 24 h, 10 µM, compound concentration 10 uM
[5] = 48 h, 1 µM, compound concentration 1 uM
[6] = 48 h, 10 µM, compound concentration 10 uM

SMILES: Cc1ccc(-c2ccc(F)cc2COc2ccc(CCC(=O)O)cc2)cc1
- Population Apoptotic (%) [1]: 75% and 100%
- Population Fragmented Nuclei (%) [1]: 22% and 17%
- Population Healthy Nuclei (%) [1]: 71% and 74%
- Population Hoechst High Intensity Objects (%) [1]: 2%
- Population Mitochondria Different-Phenotype (%) [1]: 3% and 0%
- Population Mitotic Cells (%) [1]: 25% and 0%
- Population Normal (%) [1]: 97%
- Total Cell Count [1]: 277 and 135
- Population Apoptotic (%) [2]: 75% and 83%
- Population Fragmented Nuclei (%) [2]: 31% and 14%
- Population Healthy Nuclei (%) [2]: 61% and 75%
- Population Hoechst High Intensity Objects (%) [2]: 1% and 2%
- Population Mitochondria Different-Phenotype (%) [2]: 2%
- Population Mitotic Cells (%) [2]: 25% and 16%
- Population Normal (%) [2]: 98% and 97%
- Total Cell Count [2]: 238 and 123
- Population Apoptotic (%) [3]: 90% and 100%
- Population Fragmented Nuclei (%) [3]: 21% and 20%
- Population Healthy Nuclei (%) [3]: 69% and 70%
- Population Hoechst High Intensity Objects (%) [3]: 2% and 1%
- Population Mitochondria Different-Phenotype (%) [3]: 2% and 0%
- Population Mitotic Cells (%) [3]: 10% and 0%
- Population Normal (%) [3]: 97% and 98%
- Total Cell Count [3]: 340 and 175
- Population Apoptotic (%) [4]: 94% and 93%
- Population Fragmented Nuclei (%) [4]: 26% and 22%
- Population Healthy Nuclei (%) [4]: 67%
- Population Hoechst High Intensity Objects (%) [4]: 1% and 2%
- Population Mitochondria Different-Phenotype (%) [4]: 3% and 4%
- Population Mitotic Cells (%) [4]: 5% and 6%
- Population Normal (%) [4]: 98% and 97%
- Total Cell Count [4]: 295 and 160
- Population Apoptotic (%) [5]: 89% and 95%
- Population Fragmented Nuclei (%) [5]: 17% and 15%
- Population Healthy Nuclei (%) [5]: 74% and 75%
- Population Hoechst High Intensity Objects (%) [5]: 2%
- Population Mitochondria Different-Phenotype (%) [5]: 2%
- Population Mitotic Cells (%) [5]: 10% and 5%
- Population Normal (%) [5]: 97%
- Total Cell Count [5]: 487 and 242
- Population Apoptotic (%) [6]: 87% and 88%
- Population Fragmented Nuclei (%) [6]: 21% and 16%
- Population Healthy Nuclei (%) [6]: 70% and 72%
- Population Hoechst High Intensity Objects (%) [6]: 2% and 1%
- Population Mitochondria Different-Phenotype (%) [6]: 3%
- Population Mitotic Cells (%) [6]: 12% and 11%
- Population Normal (%) [6]: 97% and 98%
- Total Cell Count [6]: 421 and 236

SMILES: O=C(Nc1cc(-c2ccccc2)nn1-c1ccccc1F)c1ccc([N+](=O)[O-])cc1
- Population Apoptotic (%) [1]: 86% and 91%
- Population Fragmented Nuclei (%) [1]: 25% and 14%
- Population Healthy Nuclei (%) [1]: 66% and 78%
- Population Hoechst High Intensity Objects (%) [1]: 4% and 1%
- Population Membrane Permeable-Phenotype (%) [1]: 10% and 9%
- Population Mitochondria Different-Phenotype (%) [1]: 4%
- Population Mitotic Cells (%) [1]: 13% and 8%
- Population Normal (%) [1]: 95% and 98%
- Population Pyknosed Nuclei (%) [1]: 8% and 6%
- Population Tubulin-Different-Phenotype (%) [1]: 4% and 9%
- Total Cell Count [1]: 293 and 182
- Population Apoptotic (%) [2]: 66% and 94%
- Population Fragmented Nuclei (%) [2]: 30% and 12%
- Population Healthy Nuclei (%) [2]: 60% and 73%
- Population Hoechst High Intensity Objects (%) [2]: 3% and 0%
- Population Membrane Permeable-Phenotype (%) [2]: 11%
- Population Mitochondria Different-Phenotype (%) [2]: 5% and 8%
- Population Normal (%) [2]: 96% and 100%
- Population Pyknosed Nuclei (%) [2]: 9% and 13%
- Population Tubulin-Different-Phenotype (%) [2]: 7% and 6%
- Total Cell Count [2]: 293 and 134
- Population Apoptotic (%) [3]: 91% and 100%
- Population Fragmented Nuclei (%) [3]: 24% and 15%
- Population Healthy Nuclei (%) [3]: 68% and 76%
- Population Hoechst High Intensity Objects (%) [3]: 3% and 1%
- Population Membrane Permeable-Phenotype (%) [3]: 6% and 9%
- Population Mitochondria Different-Phenotype (%) [3]: 4% and 5%
- Population Mitotic Cells (%) [3]: 8% and 0%
- Population Normal (%) [3]: 96% and 98%
- Population Pyknosed Nuclei (%) [3]: 7% and 8%
- Population Tubulin-Different-Phenotype (%) [3]: 5% and 6%
- Total Cell Count [3]: 342 and 226
- Population Apoptotic (%) [4]: 91% and 100%
- Population Fragmented Nuclei (%) [4]: 25% and 14%
- Population Healthy Nuclei (%) [4]: 64% and 76%
- Population Hoechst High Intensity Objects (%) [4]: 1% and 0%
- Population Membrane Permeable-Phenotype (%) [4]: 7% and 11%
- Population Mitochondria Different-Phenotype (%) [4]: 3% and 8%
- Population Mitotic Cells (%) [4]: 8% and 0%
- Population Normal (%) [4]: 98% and 99%
- Population Pyknosed Nuclei (%) [4]: 9%
- Population Tubulin-Different-Phenotype (%) [4]: 5% and 8%
- Total Cell Count [4]: 353 and 164
- Population Apoptotic (%) [5]: 89% and 90%
- Population Fragmented Nuclei (%) [5]: 17% and 12%
- Population Healthy Nuclei (%) [5]: 73% and 79%
- Population Hoechst High Intensity Objects (%) [5]: 2% and 1%
- Population Membrane Permeable-Phenotype (%) [5]: 9% and 6%
- Population Mitochondria Different-Phenotype (%) [5]: 5% and 4%
- Population Mitotic Cells (%) [5]: 10%
- Population Normal (%) [5]: 97% and 98%
- Population Pyknosed Nuclei (%) [5]: 8%
- Population Tubulin-Different-Phenotype (%) [5]: 5%
- Total Cell Count [5]: 475 and 371
- Population Apoptotic (%) [6]: 81% and 89%
- Population Fragmented Nuclei (%) [6]: 20% and 10%
- Population Healthy Nuclei (%) [6]: 67% and 76%
- Population Hoechst High Intensity Objects (%) [6]: 2%
- Population Membrane Permeable-Phenotype (%) [6]: 8% and 11%
- Population Mitochondria Different-Phenotype (%) [6]: 4% and 8%
- Population Mitotic Cells (%) [6]: 18% and 10%
- Population Normal (%) [6]: 97%
- Population Pyknosed Nuclei (%) [6]: 12% and 13%
- Population Tubulin-Different-Phenotype (%) [6]: 6% and 8%
- Total Cell Count [6]: 445 and 226

From ChEMBL document CHEMBL5724801, “EUbOPEN Chemogenomics Library - Multiplex” (2024)
